Screening results as filed in PubChem BioAssay.
Sampled rows, rich in hits. Any-hit rate of the full collection: about 2.1%.
Ec RNAP inh – E. coli RNAP inhibitors, biochemical. DNA-directed RNA polymerase subunit beta (Escherichia coli (strain K12)), P0A8V2. E. coli RNA polymerase, fluorescence transcription assay. inhibition, %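 (tested at 10 µM)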. 62,000 compounds, 0.2% hits; in the data active = inhibition above about 20%
MT1-MMP txn act – MT1-MMP promoter reporter activation – cell-based, luciferase luminescence, primary screen; HT1080 MT1-MMP promoter luciferase reporter, overnight; active compounds read high; activation factor at 10 µM; 86,000 compounds, 0.16% hits;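 active = activation factor of at least 2 for MT1-MMP transcription at 10 µM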
TNAP act DEA – human TNAP enzyme activators, primary screen, biochemical, luminescent, intermediate phosphate acceptor level; 64,000 tested, under 10 active; Alkaline phosphatase, tissue-nonspecific isozyme (Homo sapiens), P05186; activation factor at 20 µM; purified TNAP, CDP-star luminescence, 100 mM DEA, 30 min; active compounds read high; scale: 0 levamisole-inhibited, 1 vehicle-only enzyme;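 active = activation factor of at least 2 at 20 µM, relative to controls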
Target sequence (P05186 whole entry, looked up): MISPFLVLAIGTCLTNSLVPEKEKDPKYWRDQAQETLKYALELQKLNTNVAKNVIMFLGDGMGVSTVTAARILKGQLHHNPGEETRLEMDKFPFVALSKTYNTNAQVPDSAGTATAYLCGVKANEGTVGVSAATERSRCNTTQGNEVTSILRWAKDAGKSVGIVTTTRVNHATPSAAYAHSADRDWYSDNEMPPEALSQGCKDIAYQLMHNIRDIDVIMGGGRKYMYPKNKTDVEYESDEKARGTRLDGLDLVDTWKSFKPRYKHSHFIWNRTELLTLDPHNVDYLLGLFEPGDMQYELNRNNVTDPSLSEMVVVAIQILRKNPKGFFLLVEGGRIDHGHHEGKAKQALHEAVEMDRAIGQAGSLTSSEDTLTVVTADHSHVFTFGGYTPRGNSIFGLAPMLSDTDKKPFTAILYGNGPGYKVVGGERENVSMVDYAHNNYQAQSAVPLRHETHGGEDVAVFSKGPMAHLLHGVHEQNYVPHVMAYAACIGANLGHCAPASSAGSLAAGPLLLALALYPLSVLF
RORa activator – activators of orphan receptor RORA, primary screen, cell-based, luminescence | Nuclear receptor ROR-alpha (Homo sapiens), P35398 | CHO-K1 Gal4-RORA LBD luciferase reporter; percent increase over mock-subtracted basal signal | activation, % at 10 µM | 65,000 compounds, 1.5% hits | AID 560, 2006;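 active = activation above the mean of all tested compounds plus 3 SD, cut at about 49% in these data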
SF1 activator – activators of human SF-1, primary screen, cell-based, CHO-K1, Gal4-SF-1 LBD, luciferase luminescence; Steroidogenic factor 1 (Homo sapiens), Q13285; CHO-K1 Gal4-SF-1 LBD luciferase reporter; % increase over DMSO SF-1-specific signal; activation, % at 10 µM; 65,000 compounds, 1.9% hits;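 active = activation above the mean activation of all tested compounds plus 3 SD, cut at about 50% in these data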
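Material: Gal4–SF-1 LBD one-hybrid luciferase reporter in CHO-K1 cells | Amount: 4,000 cells per well | Compound dosing: 10 µM single point, 1% DMSO | Schedule: 20 h compound treatment, 37 °C | Measured by: SteadyLite luciferase luminescence | Evaluation: Percent activation versus DMSO | Control set: DMSO-treated SF-1-transfected cells as negative, DMSO-treated mock-transfected cells lacking SF-1 as background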
Numbers stand for hits; 0 = inactive; - = no result given.

SMILES | Ec RNAP inh | MT1-MMP txn act | TNAP act DEA | RORa activator | SF1 activator
Cc1ccc2nc(C)/c(=N\O)c(C)nc2c1 | - | 0 | - | - | -
COc1ccccc1NC(=O)CSc1nnc(-c2ccoc2C)n1CC1CCCO1 (stereo unspecified) | - | 0 | - | - | -
Cc1cc(C)cc(-c2nc(-c3ccncc3)no2)c1 | 0 | 0 | 0 | 0 | 90
C/C(N)=C(/C#N)C(=O)COC(=O)C1CCC(C(C)(C)C)CC1 (stereo unspecified) | - | 0 | - | - | -
CCc1cc2c(=O)c(-c3cscn3)coc2cc1O | 0 | 0 | 0 | 0 | 0
COc1ccc(OC)c(NC(=O)c2cc3sccc3n2C)c1 | 0 | 0 | 0 | 0 | 0
Cc1ccc(-c2cc3nc(C)cc(NCc4ccco4)n3n2)cc1 | 0 | 0 | 0 | 59 | 51
COc1ccc(-c2nc(-c3cccc(C)c3)no2)cc1OC | 0 | 0 | 0 | 61.0 | 59.1
COc1ccc(NC2CC(=O)N(c3ccccc3)C2=O)cc1 (stereo unspecified) | 0 | 0 | 0 | 0 | 57
Cc1nn(-c2nc3ccccc3[nH]2)c(N)c1-c1ccccc1 | 0 | 0 | 0 | 54.3 | 0
O=C(Nc1ccc(N2CCN(C(=O)c3ccco3)CC2)c(Cl)c1)c1c(F)c(F)c(F)c(F)c1F | 0 | 0 | 0 | 0 | 0
CCCCC(=O)Nc1ccc(C(=O)Nc2ccc3c(c2)OCO3)cc1 | 0 | 0 | 0 | 60.3 | 51.2
Cn1c(C(=O)Nc2ccc3c(c2)OCO3)cc2sccc21 | 0 | 0 | 0 | 0 | 78.7
O=C(CSc1nnc(-c2ccccn2)n1Cc1ccccc1)Nc1ccc2c(c1)OCO2 | 0 | 0 | 0 | 0 | 0
COc1ccc(-c2nc(-c3ccccc3OC)no2)cc1OC | 0 | 0 | 0 | 56.0 | 0
Cc1ccccc1Cn1nnc(-c2ccc3c(c2)OCO3)n1 | - | 0 | - | - | -
COc1ccc(C(=O)CSc2nc3nc(C)cc(C)c3c(=O)[nH]2)cc1OC | 0 | 0 | 0 | 0 | 0
Brc1ccc(-c2nnc(-c3cccc(Br)c3)o2)cc1 | - | 0 | - | - | -
COc1ccc(-c2csc(NCc3ccco3)n2)cc1C | 0 | 0 | 0 | 49 | 80
COc1ccc(-c2nc(C3CCCCC3)no2)cc1OC | 0 | - | 0 | 0 | 56.9
C=CCn1c(SCC(=O)Nc2ccc(C(=O)OCC)cc2)nnc1-c1cccs1 | 0 | 0 | 0 | 0 | 0
COc1cccc(C2=N/C(=C\N(C)C)C(=O)O2)c1 | 0 | 0 | 0 | 71 | 0
CCOc1ccc(-n2nc3c(-n4ncc(C#N)c4N)nnc(C)c3c2C)cc1 | - | 0 | - | - | -
Cc1ccc(N2C(=O)c3ccc(N)cc3C2=O)cc1C | 0 | 0 | 0 | 107 | 64
Cc1nn(-c2nc3ccccc3s2)c(N)c1Sc1ccc(F)cc1 | 0 | 0 | 0 | 0 | 63.0
SMILES | Ec RNAP inh | MT1-MMP txn act | TNAP act DEA | RORa activator | SF1 activator
COC(=O)[C@@]1(Cc2ccc(F)cc2)[C@H]2c3cc(C(=O)N4CCCC4)n(CCc4ccccn4)c3C[C@H]2CN1C(=O)c1ccccc1 | - | 0 | - | - | -
CC(=O)Nc1ccc2c(c1)C(=O)N(c1ccc(C)cc1)C2=O | - | 0 | - | - | -
Cc1nc2c(-c3ccccc3)c(C)nn2c(N)c1-c1ccccc1 | - | 0 | - | - | -
Cc1nn(-c2nc3ccccc3s2)c(N)c1-c1ccccc1 | 0 | 0 | 0 | 0 | 60.0
Cc1ccc(C(=O)Nc2ccc3c(c2)OCO3)o1 | 0 | 0 | 0 | 0 | 0
Cn1c(C(=O)N2CCN(c3ccc(Cl)cc3)CC2)cc2c(=O)n(C)c3ccccc3c21 | 0 | 0 | 0 | 0 | 0
Cc1nc(NC(=O)c2ccc(Br)s2)sc1C(=O)N(C)C | 0 | 0 | 0 | 70 | 107
Cc1ccc(CNc2ncnc3c2cnn3-c2ccccc2)cc1 | 0 | 0 | 0 | 0 | 0
Brc1cccc(-c2nc(-c3ccncc3)no2)c1 | - | 0 | 0 | 0 | 60
Cc1cccc(C)c1OCc1nnc2c3cnn(C)c3ncn12 | 0 | 0 | 0 | 0 | 0
CC(C)COc1ccc(-c2nnc(-c3ccncc3)o2)cc1 | 0 | 0 | 0 | 0 | 85
CC1(C)CC(=O)c2cnc(N3CCc4ccccc4C3)nc2C1 | 0 | 0 | 0 | 0 | 0
CCOC(=O)c1cnn2c(C)cc(-c3ccccc3)nc12 | 0 | 0 | 0 | 0 | 65
CC1CCc2c(sc(NC(=O)c3noc4c3CCCC4)c2C(N)=O)C1 (stereo unspecified) | 0 | 0 | 0 | 101 | 50
O=C(NCCc1ccccc1)c1cc(-c2ccco2)on1 | 0 | 0 | 0 | 69 | 86
CCOc1ccc2nc(N3CCC(C(=O)N4CCN(c5ccccn5)CC4)CC3)sc2c1 | 0 | 0 | 0 | 73 | 0
O=C(c1ccco1)N1CCN(c2ccc(Cl)cc2)CC1 | 0 | 0 | 0 | 98 | 0
CS(=O)(=O)n1nc(C(=O)N2CCOCC2)nc1N | - | 0 | - | - | -
c1ccc(-c2csc3nnc(SCc4ccc5c(c4)OCCO5)n23)cc1 | - | 0 | - | 0 | 0
COc1ccc2c(c1)[nH]c1c(=O)n(CC3CCCO3)cnc12 (stereo unspecified) | 0 | - | 0 | 0 | 50.8
O=C(OCc1nc2ccccc2s1)C1CCN(C2=NS(=O)(=O)c3ccccc32)CC1 | 0 | 0 | 0 | 0 | 53
CCOC(=O)N1CCN(C(=O)C2CCCN(c3nc4ccc(OCC)cc4s3)C2)CC1 (stereo unspecified) | 0 | 0 | 0 | 0 | 0
CCS(=O)(=O)c1ccc2oc(Nc3ccccc3C)nc2c1 | 0 | 0 | 0 | 0 | 65.5
O=C(Nc1ccc2c(c1)OCO2)c1noc2c1CCCCC2 | 0 | 0 | 0 | 0 | 0
O=C(NCCCO)C12CC3CC(CC(C3)C1)C2 | - | 0 | - | - | -
SMILES | Ec RNAP inh | MT1-MMP txn act | TNAP act DEA | RORa activator | SF1 activator
O=C(Nc1ccc(Cl)cc1)N(Cc1cccs1)Cc1cccs1 | 0 | 0 | 0 | 0 | 0
C=CCNC(=O)C1CCN(c2nc(C)cc(-c3ccccc3)n2)CC1 | 0 | 0 | 0 | 0 | 102
COc1ccc(-c2nnc(SCC(=O)N3CCOCC3)o2)cc1OC | 0 | 0 | 0 | 0 | 0
COc1cccc(NC(=O)CN2C(=O)COc3ccc(Cl)cc32)c1 | 0 | 0 | 0 | 0 | 0
NC(=O)CC12CC3CC(C1)CC(CC(N)=O)(C3)C2 | 0 | - | 0 | 0 | 0
Cc1noc(C)c1C(=O)Nc1sc2c(c1C(N)=O)CCCCC2 | 0 | 0 | 0 | 0 | 0
CCC(C)c1ccc(O)c(NC(=O)c2cccnc2)c1 (stereo unspecified) | 0 | 0 | 0 | 0 | 0
NC(=O)c1c(NC(NC(=O)c2ccco2)(C(F)(F)F)C(F)(F)F)sc2c1CCCC2 | 0 | 0 | 0 | 0 | 0
COc1ccc(-c2noc(CSc3ccccc3)n2)cc1OC | 0 | 0 | 0 | 0 | 68.2
Cc1ccc(-n2ncc3c(NCc4cccnc4)ncnc32)c(C)c1 | 0 | 0 | 0 | 0 | 0
Cn1ccnc1SCc1cn2ccccc2n1 | 0 | 0 | 0 | 0 | 0
COc1ccc(Nc2nc(C)c3ccccc3n2)cc1 | 0 | 2.1 | 0 | 55 | 99
COc1ccc(NC(=O)c2cc(C(C)C)on2)c(OC)c1 | 0 | 0 | 0 | 69.5 | 50.4
CCOC(=O)CNc1c(-c2ccccc2)nc2ccc(Cl)cn12 | - | 0 | - | - | -
CCOc1ccc(N2C(=O)c3ccccc3C2=O)cc1 | - | 0 | - | - | -
Cc1cccc(-n2ncc3c(NCCCO)ncnc32)c1 | 0 | 0 | 0 | 83.1 | 67.4
